Assay results taken from the array DNA melting data of Ke et al. (doi:10.1101/2024.01.08.574731).

Tests used:
[1] = folding enthalpy; higher = less favourable; fluorescence melt of hairpins on a sequencing array, two-state fit; settings: sodium 0.088 M
Outline: (§1)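 Two-state fits, bootstrapped, provided melting temperature and folding enthalpy from Cy3 fluorescence normalised to pre-quench Cy3 and to control constructs. Library hairpins with annealed Cy3 and quencher oligos were imaged on a sequenced MiSeq flow cell in 50 mM Na-HEPES pH 8.0, 25 mM NaCl, at 2.5 °C intervals up to 60 °C. Four replicates were combined with inverse-variance weighting. A 9.35 °C upward shift was applied to fitted temperatures to match UV melts.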

[2] = melting temperature; fluorescence melt of hairpins on a sequencing array, two-state fit, raised by 9.35 °C to match UV melts; settings: sodium 0.088 M
Outline: as §1

Row | Sequence | folding enthalpy [1] [kcal/mol] | Tm [2] [°C]
1 | GCAATGCGAAAGCATCGC ((.((((....)))).)) | -21.4 | 58.1
2 | GCAATGCGAAAGCATGGC ((.((((....)))).)) | -34 | 65.2
3 | GCAATGCGAAAGCGGTGC (((..((....))..))) | -21.7 | 56.6
4 | GCAATGCGAAAGCGTCGC ((.(.((....)).).)) | -19.3 | 45.4
5 | GCAATGCGAAAGCTGTGC (((..((....))..))) | -20.6 | 48.4
6 | GCAATGGGAAACCATCGC ((.((((....)))).)) | -28.8 | 42.1
7 | GCAATTGGAAACAATTAC (.(((((....))))).) | -15.1 | 30.6
8 | GCAATTGGAAACAATTGC (((((((....))))))) | -43.9 | 58.9
9 | GCACAAACGAAAGTTTGC (((..(((....)))))) | -11.2 | 39.7
10 | GCACAAGGAAACTTGTGC (((((((....))))))) | -33.7 | 67.4
11 | GCACACGAAAGTGATGC ((((((....))).))) | -33.1 | 54.5
12 | GCACACGAAAGTGCATGC ((((((....)))..))) | -14.4 | 42.1
13 | GCACACGAAAGTGCTTGC ((((((....)))..))) | -20.8 | 53.6
14 | GCACACGAAAGTGGGTGC ((((((....)))..))) | -24.1 | 53.5
15 | GCACACGAAAGTGTATGC ((((((....)))..))) | -15.1 | 45.8
16 | GCACACGAAAGTGTTTGC ((((((....)))..))) | -13.7 | 39.6
17 | GCACAGCGAAAGCAGAGC ((.(.((....)).).)) | -13.7 | 47.3
18 | GCACAGCGAAAGCGGCGC ((.(.((....)).).)) | -28.6 | 63.7
19 | GCACAGCGAAAGCTCGGC ((..(((....)))..)) | -15.2 | 38.4
20 | GCACAGCGAAAGCTGAGC ((.((((....)))).)) | -17.2 | 63.4
21 | GCACAGGGAAACCTGTGC (((((((....))))))) | -38 | 69.3
22 | GCACATCCGAAAGGATGC (((..(((....)))))) | -8.29 | 37.4
23 | GCACATGGAAACATGTAC (.(((((....))))).) | -17 | 37.4

Row | Sequence | folding enthalpy [1] [kcal/mol] | Tm [2] [°C]
24 | GCACATGGAAACATGTGC (((((((....))))))) | -43.4 | 67.4
25 | GCACCAGAAATGGTGC ((((((....)))))) | -35.6 | 67.8
26 | GCACCAGCGAAAGCTTGC (((..(((....)))))) | -11.8 | 38.1
27 | GCACCAGGAAACTGGTAC (.(((((....))))).) | -16.7 | 39.6
28 | GCACCCACGAAAGTGTGC (((..(((....)))))) | -19 | 45.4
29 | GCACCCCGAAAGGGTTGC (((.(((....))).))) | -34.8 | 55.1
30 | GCACCCGAAAGGGACTGC ((((((....)))..))) | -16 | 40.8
31 | GCACCCGGAAACGGATGC (((.(((....))).))) | -25.5 | 51.6
32 | GCACCGCCGAAAGGCTGC (((..(((....)))))) | -14.7 | 38.9
33 | GCACCGCGAAAGCAGAGC ((.(.((....)).).)) | -15.2 | 41.5
34 | GCACCGCGAAAGCCTTGC (((..((....))..))) | -14.8 | 37
35 | GCACCGCGAAAGCGAAGC ((..(((....)))..)) | -11.7 | 41.4
36 | GCACCGCGAAAGCGACGC ((..(((....)))..)) | -15.6 | 47.2
37 | GCACCGCGAAAGCGAGGC ((..(((....)))..)) | -14.6 | 53.2
38 | GCACCGCGAAAGCGATGC (((.(((....))).))) | -43.6 | 57.4
39 | GCACCGCGAAAGCGCAGC ((..(((....)))..)) | -9.35 | 38.4
40 | GCACCGCGAAAGCGCCGC ((..(((....)))..)) | -8.78 | 36.1
41 | GCACCGCGAAAGCGCTGC (((.(((....))).))) | -31.9 | 50.3
42 | GCACCGCGAAAGCGTGC (((.(((....)))))) | -19 | 63.8
43 | GCACCGCGAAAGCTGAGC ((.(.((....)).).)) | -14.4 | 37.5
44 | GCACCGGGAAACCAGTGC ((((.((....)).)))) | -32.1 | 49.4
45 | GCACCTCGAAAGAGTGC (((.(((....)))))) | -46.4 | 53.3
46 | GCACGACCGAAAGGTTGC (((..(((....)))))) | -14.4 | 38.1

Row | Sequence | folding enthalpy [1] [kcal/mol] | Tm [2] [°C]
47 | GCACGACGAAAGTCATGC (((.(((....))).))) | -36.5 | 52.6
48 | GCACGAGGAAACCCGTAC (.(((.(....).))).) | -6.61 | 21.9
49 | GCACGAGGAAACTCGTAC (.(((((....))))).) | -12.7 | 38.9
50 | GCACGCCCGAAAGGGTGC (((..(((....)))))) | -11.8 | 49.9
51 | GCACGCGAAAGCGATGC ((((((....))).))) | -21.3 | 65.2
52 | GCACGCGAAAGCGCATGC ((((((....)))..))) | -13.6 | 43
53 | GCACGCGAAAGCGGGTGC ((((((....)))..))) | -17.4 | 66.1
54 | GCACGCGAAAGCGTTTGC ((((((....)))..))) | -10.6 | 42.9
55 | GCACGCGGAAACGCATGC (((.(((....))).))) | -40.4 | 52.8
56 | GCACGGCGAAAGCAATGC (((..((....))..))) | -15.5 | 39.1
57 | GCACGGCGAAAGCCCCGC ((..(((....)))..)) | -8.33 | 32.2
58 | GCACGGCGAAAGCCCTGC (((.(((....))).))) | -26 | 47.3
59 | GCACGGCGAAAGCCTAGC ((..(((....)))..)) | -14.4 | 39.5
60 | GCACGGCGAAAGCCTTGC (((.(((....))).))) | -54.8 | 54.2
61 | GCACGGGGAAACCCACGC ((..(((....)))..)) | -23.9 | 41.5
62 | GCACGGGGAAACTCGTGC (((((.(....).))))) | -45.9 | 60.5
63 | GCACGGTCGAAAGACTGC (((..(((....)))))) | -13.9 | 39.4
64 | GCACGTGGAAACACGCAC (..((((....))))..) | -9.68 | 29.2
65 | GCACTACGAAAGTAATGC (((.(((....))).))) | -29.3 | 43.7
66 | GCACTAGGAAACTAGCGC ((.((((....)))).)) | -33.4 | 45.5
67 | GCACTCCCGAAAGGGTGC (((..(((....)))))) | -24.2 | 50.7
68 | GCACTCCGAAAGGATTGC (((.(((....))).))) | -28.1 | 50.6
69 | GCACTCGAAAGAGATGC ((((((....))).))) | -29.4 | 49.4

Row | Sequence | folding enthalpy [1] [kcal/mol] | Tm [2] [°C]
70 | GCACTCGAAAGAGGGTGC ((((((....)))..))) | -31.5 | 50.8
71 | GCACTCGAAAGAGTTGC ((((((....))).))) | -22.3 | 51.4
72 | GCACTCGGAAACGAGCAC (..((((....))))..) | -11.7 | 29.3
73 | GCACTCTCGAAAGAGTGC (((..(((....)))))) | -45.9 | 65
74 | GCACTGCGAAAGCAGCGC ((.((((....)))).)) | -28.9 | 69.1
75 | GCACTGCGAAAGCGCTGC (((..((....))..))) | -20.6 | 42.6
76 | GCACTGGGAAACCGGTGC ((((.((....)).)))) | -44.1 | 59.6
77 | GCACTGTCGAAAGACTGC (((..(((....)))))) | -15.9 | 39.4
78 | GCAGACCGAAAGGTATGC (((.(((....))).))) | -39.5 | 64.1
79 | GCAGACGAAAGTCAATGC ((((((....)))..))) | -19.3 | 43.9
80 | GCAGACGAAAGTCAGTGC ((((((....)))..))) | -19 | 46.4
81 | GCAGACGAAAGTCATTGC ((((((....)))..))) | -16.5 | 37.1
82 | GCAGACGAAAGTCCATGC ((((((....)))..))) | -16.5 | 35.3
83 | GCAGACGAAAGTCCGTGC ((((((....)))..))) | -15.1 | 38.6
84 | GCAGACGAAAGTCCTGC ((((((....))).))) | -23.8 | 52.9
85 | GCAGACGAAAGTCGCTGC ((((((....)))..))) | -22.2 | 57.6
86 | GCAGACGAAAGTCTCTGC ((((((....)))..))) | -14.8 | 44.1
87 | GCAGACGCGAAAGCGTGC (((..(((....)))))) | -11.8 | 52
88 | GCAGACGGAAACATCCGC ((.((.(....).)).)) | -13.3 | 26.5
89 | GCAGACGGAAACGCCTGC ((((.((....)).)))) | -51.1 | 56
90 | GCAGACGGAAACGTCCAC (..((((....))))..) | -9.46 | 32.1
